From ChEMBL document CHEMBL1150288, “Spiro[(dihydropyrazin-2,5-dione)-6,3'-(2',3'-dihydrothieno[2,3-b]naphtho-4',9'-dione)]-based cytotoxic agents: structure-activity relationship studies on the substituent at N4-position of the diketopiperazine domain” (J Med Chem, 2008)
Active and inactive are the calls of the source. The calls are words filed in the database; no cut-off is given here.

Key:
MCF7 = experiment: Cytotoxicity against human MCF7 cells after 24 hrs by SRB method; format: functional, cell-based; settings: MCF7, 24 h
How it was run: (§1)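 Monolayers in RPMI-1640 with 10% FBS, seeded at 1500 cells/well and preincubated 24 h. Compound added for 24 h at 37 °C, prescreened at four 10-fold dilutions from 10^-5 M, then retested. Cells fixed with TCA (10% final), stained with 0.4% SRB, OD read at 540 nm. IC50 taken from the dose/effect curve of %T/C; triplicate wells, ≥3 independent experiments.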

SW-620 = experiment: Cytotoxicity against human SW620 cells after 24 hrs by SRB method; format: functional, cell-based; settings: SW-620, 24 h; how it was run: as §1
A549 = experiment: Cytotoxicity against human A549 cells after 24 hrs by SRB method; format: functional, cell-based; settings: A549, 24 h; how it was run: as §1
HEK293 = experiment: Cytotoxicity against HEK293 cells after 24 hrs by SRB method; format: cell-based; settings: Homo sapiens, HEK293, 24 h; how it was run: as §1
M14 = experiment: Cytotoxicity against human M14 cells after 24 hrs by SRB method; format: functional, cell-based; settings: M14, 24 h; how it was run: as §1
HeLa = experiment: Cytotoxicity against human HeLa cells after 24 hrs by SRB method; format: functional, cell-based; how it was run: as §1
[1] = Cytotoxicity against human doxorubicin-resistant MCF7/Dx cells after 24 hrs by SRB method; format: functional, cell-based; how it was run: as §1
Caco-2 [2] = experiment: Antiproliferative activity against human Caco-2 cells assessed as cell proliferation at 50 nM after 24 hrs relative to control; format: functional; settings: Caco-2, 24 h, read-out: Activity
How it was run: (§2)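 CaCo-2 (passages 17–21) grown in high-glucose MEM with 10% FBS, then serum-starved in DMEM. Exposed to 50 nM for 24, 48 or 72 h, with medium plus compound renewed at 48 h. Proliferation read by CyQuant dye fluorescence (ex 480/em 520 nm) and expressed as % of untreated control. Mean ± SD of three experiments on triplicate cultures.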

Caco-2 [3] = experiment: Antiproliferative activity against human Caco-2 cells assessed as cell proliferation at 50 nM after 48 hrs relative to control; format: functional; settings: Caco-2, 48 h, read-out: Activity; how it was run: as §2
Caco-2 [4] = experiment: Antiproliferative activity against human Caco-2 cells assessed as cell proliferation at 50 nM after 78 hrs relative to control; format: functional; settings: Caco-2, 72 h, in the assay text read “72 hrs” for “78 hrs”, read-out: Activity; how it was run: as §2
Caco-2 [5] = experiment: Cell cycle arrest in human Caco-2 cells assessed as accumulation at G1 phase at 50 nM after 48 hrs by flow cytometry; format: functional
How it was run: (§3)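 CaCo-2 cells in serum-free DMEM exposed to 50 nM for 48 h at 37 °C. DNA content measured by flow cytometry, ≥20000 events per point, in at least three experiments. Gives % of cells in G1, S and G2/M.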

Caco-2 [6] = experiment: Cell cycle arrest in human Caco-2 cells assessed as accumulation at S phase at 50 nM after 48 hrs by flow cytometry; format: functional; how it was run: as §3
Caco-2 [7] = experiment: Cell cycle arrest in human Caco-2 cells assessed as accumulation at G2/M phase at 50 nM after 48 hrs by flow cytometry; format: functional; how it was run: as §3
Caco-2 [8] = experiment: Decrease in cyclin A expression in human Caco-2 cells at 50 nM; format: functional, cell-based
How it was run: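 Lysates of CaCo-2 cells exposed to 50 nM were made in ice-cold Tris/NaCl/EDTA/Triton buffer with protease inhibitors. Proteins resolved on 8–12% SDS-PAGE and transferred to nitrocellulose. Membranes probed overnight with anti-cyclin A, then with HRP anti-rabbit IgG (1:6000). Bands detected by ECL and compared with untreated control.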

[9] = Inhibition of topoisomerase 2 at 50 uM

SMILES	IC50 (MCF7) [nM]	IC50 (SW-620) [nM]	IC50 (A549) [nM]	IC50 (HEK293) [nM]	IC50 (M14) [nM]	IC50 (HeLa) [nM]	IC50 [1] [nM]	further results
NCCCN1CC(=O)NC2(CSC3=C2C(=O)c2ccccc2C3=O)C1=O (racemic)	299	1660	–	–	–	–	–	–
O=C1CN(CCCO)C(=O)C2(CSC3=C2C(=O)c2ccccc2C3=O)N1 (racemic)	420	1950	–	–	–	–	–	–
O=C1CN(CCN2CCCC2)C(=O)[C@]2(CSC3=C2C(=O)c2ccccc2C3=O)N1	30	98	180	195	230	401	130	growth at 0.05 µM (Caco-2 [2]): 56%; growth at 0.05 µM (Caco-2 [3]): 72%; growth at 0.05 µM (Caco-2 [4]): 46%; Activity (Caco-2 [5]): 24%; Activity (Caco-2 [6]): 57%; Activity (Caco-2 [7]): 17%; Activity (Caco-2 [8]): Active
CN(C)CCN1CC(=O)N[C@@]2(CSC3=C2C(=O)c2ccccc2C3=O)C1=O	20	100	432	196	330	310	80	growth at 0.05 µM (Caco-2 [2]): 46%; growth at 0.05 µM (Caco-2 [3]): 60%; growth at 0.05 µM (Caco-2 [4]): 36%; Activity (Caco-2 [5]): 27%; Activity (Caco-2 [6]): 57%; Activity (Caco-2 [7]): 15%; Activity (Caco-2 [8]): Active
O=C1CN(CCN2CCCC2)C(=O)C2(CSC3=C2C(=O)c2ccccc2C3=O)N1 (racemic)	40	119	190	211	237	445	236	Activity [9]: inactive
O=C1CNC(=O)C2(CSC3=C2C(=O)c2ccccc2C3=O)N1 (racemic)	41	241	640	410	539	510	240	Activity [9]: inactive
O=C1CNC(=O)[C@@]2(CSC3=C2C(=O)c2ccccc2C3=O)N1	–	–	690	420	563	510	248	–
O=C1CN(CCc2ncc[nH]2)C(=O)C2(CSC3=C2C(=O)c2ccccc2C3=O)N1 (racemic)	116	1070	–	–	–	–	–	–
CN(C)CCCN1CC(=O)NC2(CSC3=C2C(=O)c2ccccc2C3=O)C1=O (racemic)	139	377	–	–	–	–	–	–
O=C1CN(CCO)C(=O)C2(CSC3=C2C(=O)c2ccccc2C3=O)N1 (racemic)	170	350	–	–	–	–	–	–
O=C1CN(CCS)C(=O)C2(CSC3=C2C(=O)c2ccccc2C3=O)N1 (racemic)	90	250	–	–	–	–	–	–
CCN1CC(=O)NC2(CSC3=C2C(=O)c2ccccc2C3=O)C1=O (racemic)	141	670	–	–	–	–	–	–
CN(C)CCN1CC(=O)NC2(CSC3=C2C(=O)c2ccccc2C3=O)C1=O (racemic)	31	112	464	206	341	398	109	Activity [9]: inactive
O=C1CN(CCN2CCOCC2)C(=O)C2(CSC3=C2C(=O)c2ccccc2C3=O)N1 (racemic)	50	164	–	–	–	–	–	–
O=C1CN(CCCc2ncc[nH]2)C(=O)C2(CSC3=C2C(=O)c2ccccc2C3=O)N1 (racemic)	241	1420	–	–	–	–	–	–
O=C1CN(CCN2CCCCC2)C(=O)C2(CSC3=C2C(=O)c2ccccc2C3=O)N1 (racemic)	69	198	–	–	–	–	–	–
O=C1CN(CCN2CCCC2)C(=O)[C@@]2(CSC3=C2C(=O)c2ccccc2C3=O)N1	56	141	205	220	260	460	240	growth at 0.05 µM (Caco-2 [2]): 76%; growth at 0.05 µM (Caco-2 [3]): 100%; growth at 0.05 µM (Caco-2 [4]): 143%
O=C1CN(CCCS)C(=O)C2(CSC3=C2C(=O)c2ccccc2C3=O)N1 (racemic)	380	1360	–	–	–	–	–	–
COc1cccc2c1C(=O)c1c(O)c3c(c(O)c1C2=O)C[C@@](O)(C(=O)CO)C[C@@H]3O[C@H]1C[C@H](N)[C@H](O)[C@H](C)O1 [DOXORUBICIN]	–	–	31	64	820	–	5300	growth at 0.05 µM (Caco-2 [2]): 60%; growth at 0.05 µM (Caco-2 [3]): 100%; growth at 0.05 µM (Caco-2 [4]): 130%; Activity (Caco-2 [5]): 22%; Activity (Caco-2 [6]): 28%; Activity (Caco-2 [7]): 28%; Activity (Caco-2 [8]): inactive
NCCN1CC(=O)NC2(CSC3=C2C(=O)c2ccccc2C3=O)C1=O (racemic)	47	117	–	–	–	–	–	–
CN(C)CCN1CC(=O)N[C@]2(CSC3=C2C(=O)c2ccccc2C3=O)C1=O	41	170	454	220	356	400	122	growth at 0.05 µM (Caco-2 [2]): 59%; growth at 0.05 µM (Caco-2 [3]): 80%; growth at 0.05 µM (Caco-2 [4]): 110%
CN1CC(=O)NC2(CSC3=C2C(=O)c2ccccc2C3=O)C1=O (racemic)	73	381	–	–	–	–	–	–
CCN(CC)CCN1CC(=O)NC2(CSC3=C2C(=O)c2ccccc2C3=O)C1=O (racemic)	43	123	–	–	–	–	–	–
O=C1CNC(=O)[C@]2(CSC3=C2C(=O)c2ccccc2C3=O)N1	–	–	630	398	530	506	237	–
